Here are results for seven compounds from ChEMBL document CHEMBL3243993, “Cardenolide analogues. 4. (20R)- and (20S)-Cardanolides: on the roles of the 20(22)-ene and 14beta-hydroxyl in genin activity” (J Med Chem, 1979).

Data set [1] can be described thus: Inhibition of rat brain (Na+,K+)ATPase in presence of appropriate Mg2+ and Na+. Particulars: read-out: I50.
A short description of data set [2]: Inhibition of rat brain (Na+,K+)ATPase incubated for 10 mins followed by Kcl added in presence of appropriate Mg2+ and Na+. To be noted: read-out: I50. A digest of the protocol:
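Steroids added in ethanol to the (Na+,K+)ATPase tubes, at most 20 μL ethanol per tube. After 10 min, KCl was added to start (Na+,K+)ATPase activity. Where a steroid was insoluble in the medium, no precise value could be obtained.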

The nature of data set [3]: Solubility of the compound in steroid medium. It counts as physicochemical. In outline:
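Observed in the (Na⁺,K⁺)ATPase assay medium. Steroids were added in ethanol to the enzyme tubes, at no more than 20 μL ethanol per tube. After 10 min, KCl was added to start (Na⁺,K⁺)ATPase activity.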

Turning to `C[C@]12CC[C@H](O)C[C@H]1CC[C@@H]1[C@@H]2CC[C@]2(C)[C@@H]([C@@H]3COC(=O)C3)CC[C@]12O`, the IC50 in data set [1] is 14 µM; in data set [2] it was 11 µM.

With `C[C@]12CC[C@H](O)C[C@H]1CC[C@@H]1[C@@H]2CC[C@]2(C)[C@@H]([C@H]3COC(=O)C3)CC[C@]12O`, the results for the IC50 in data set [1] and in data set [2] were 14 µM and 12 µM, respectively.

`C=C1C(=O)OC[C@H]1[C@H]1CC[C@]2(O)[C@@H]3CC[C@@H]4C[C@@H](O)CC[C@]4(C)[C@H]3CC[C@]12C`: the IC50 is 70 µM in data set [1] and 60 µM in data set [2].

For `C=C1C(=O)OC[C@@H]1[C@H]1CC[C@]2(O)[C@@H]3CC[C@@H]4C[C@@H](O)CC[C@]4(C)[C@H]3CC[C@]12C`, the IC50 in data set [1] and in data set [2] was 70 µM each time.

As for `C=C1C(=O)OC[C@H]1[C@H]1CC=C2[C@@H]3CC[C@@H]4C[C@@H](O)CC[C@]4(C)[C@H]3CC[C@@]21C`, the IC50 in data set [1] and in data set [2] was 100 µM in each case. Besides, the solubility result in data set [3] is on record as “Insoluble”.

Turning to `C=C1C(=O)OC[C@@H]1[C@H]1CC=C2[C@@H]3CC[C@@H]4C[C@@H](O)CC[C@]4(C)[C@H]3CC[C@@]21C`, the figures for the IC50 in data set [1] and in data set [2] were 30 µM and 20 µM, respectively.

Take `C[C@]12CC[C@H](O)C[C@H]1CC[C@@H]1[C@@H]2CC[C@]2(C)[C@@H](C3=CC(=O)OC3)CC[C@]12O` [DIGITOXIGENIN]: the IC50 in data set [1] and in data set [2] was 0.35 µM each time.
